Measurements from publication PMC2933508 (Cancer research, 2010).
Where a SMILES comes first, the peptide text is derived from it. [ ]: non-standard residue; d: D form. The star is where a group is joined. NH(Colchicin-10-yl) = COc1cc2c(c(OC)c1OC)-c1ccc(N*)c(=O)cc1[C@@H](NC(C)=O)CC2; FITC = O=C1OC2(c3ccc(O)cc3Oc3cc(O)ccc32)c2ccc(NC(=S)*)cc21; hPhe = N[C@@H](CCc1ccccc1)C(=O)O; Cit = NC(=O)NCCC[C@H](N)C(=O)O; βAla = NCCC(=O)O

How the values were obtained:
[1] = test system: HT1080 cells (MT1-MMP positive); experiment: MTT chemosensitivity assay, HT1080 cells; type: cell-based, human; conditions: in vitro, MTT IC50 ratio
Method in brief: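 HT1080 and MCF7 cells were grown in RPMI 1640 with 10% FBS, 1 mmol/L pyruvate and 2 mmol/L glutamine, at low passage. MTT assay: exposure to test conjugate (2.4 nmol/L–5 μmol/L), free metabolite (0.1 nmol/L–5 μmol/L) or DMSO for 24 or 96 h. Survival was read 96 h post-treatment and IC50 taken from survival curves; mean ± SD of 3 independent experiments.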

[2] = Pharmacokinetics and tissue distribution in HT1080 tumor-bearing mice; type: in vivo, mouse; conditions: ICT2552 10.2 mg kg−1 i.p., 4 h post-administration
Method in brief: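 Mice bearing HT1080 tumours received i.p. test conjugate (150 mg kg⁻¹), free metabolite (10.2 mg kg⁻¹) or vehicle (10% DMSO/Arachis oil). Tumour, blood, liver, kidney, lung, heart and spleen were collected at set times. Plasma (5000 g, 10 min) was diluted 1:5 into methanol; tissues were snap-frozen and homogenized in ice-cold methanol. Supernatants went to LC-MS against agent-free plasma/tissue calibrators; 3 mice per time point.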

HT1080 tumors [3] = experiment: Antitumor activity, HT1080 xenograft, single agent; type: in vivo, mouse
Method in brief: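 Female Balb/c nude mice (6–8 wk) carried s.c. HT1080 xenograft fragments (2–3 mm³) and were randomized at ~32 mm³. They got a single i.p. dose of test conjugate (37.5, 50, 62.5 or 75 mg kg⁻¹) or molar-equivalent free metabolite (7.5–15 mg kg⁻¹). Caliper volume ((a²×b)/2, normalized to day 0) and body weight were recorded daily for up to 64 days. Growth delay was the time to tumor-volume doubling relative to control. Mann-Whitney U test.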

[4] = ICT2588 metabolism ex vivo in MCF7 xenograft homogenate; type: in vitro ADME; conditions: human, other tissue homogenate, pH 7.6
Method in brief: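 Supernatants were run at 100 mg tissue per ml with test compound at 20 μmol/L final. Aliquots taken over 120 min were acetonitrile-precipitated and analysed by LC-MS: reverse-phase, 22.5–50% acetonitrile/0.05% TFA gradient over 30 min, parent quantified at 360 nm. Three independent experiments.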

HT1080 tumors [5] = experiment: Vascular shutdown and tumor necrosis in HT1080 tumors; type: in vivo, mouse; conditions: 24 h after i.p. ICT2588 150 mg kg−1, HT1080 tumor-bearing mice, mean of 3 mice
Method in brief: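 Mice bearing HT1080 tumours got i.p. test conjugate (150 mg kg⁻¹), free metabolite (10.2 mg kg⁻¹) or vehicle (10% DMSO/Arachis oil). Functional tumour vasculature and hemorrhagic necrosis were assessed 24 h later; mean of 3 mice ± standard error.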

MCF7 = experiment: Intracellular fluorescence following treatment; type: cell-based, human; conditions: in vitro

## COc1cc2c(c(OC)c1OC)-c1ccc(N)c(=O)cc1[C@@H](NC(C)=O)CC2 [ICT2552, azademethylcolchicine]
[1]
  chemosensitivity of HT1080 cells relative to MCF7 cells: equally cytotoxic to HT1080 and MCF7 cells
[2]
  concentration of ICT2552 in plasma: below the level of detection
  concentration of ICT2552 in tumor versus liver tissue: not significantly different
HT1080 tumors [3]; ICT2552 15 mg kg−1 single i.p. dose (equimolar to ICT2588 75 mg kg−1)
  tumor growth delay: 1.9 days
HT1080 tumors [3]; ICT2552 7.5, 10, 12.5 and 15 mg kg−1 i.p.
  antitumor response compared with ICT2588 at equimolar doses: significantly lower antitumor response

## COc1cc2c(c(OC)c1OC)-c1ccc(NC(=O)[C@H](Cc3ccc(O)cc3)NC(=O)[C@H](CC(C)C)NC(=O)[C@H](Cc3ccc(O)cc3)NC(=O)[C@H](CCc3ccccc3)NC(=O)CNC(=O)[C@H](CCCNC(N)=O)NC(=O)[C@H](CO)NC(=O)[C@H](CCCNC(=N)N)NC(=O)CCNC(=S)Nc3ccc4c(c3)C(=O)OC43c4ccc(O)cc4Oc4cc(O)ccc43)c(=O)cc1[C@@H](NC(C)=O)CC2 [ICT2588] ({FITC-βAla}-RS[Cit]G[hPhe]YLY-{NH(Colchicin-10-yl)}; N-terminus and C-terminus assumed)
[1]
  chemosensitivity of HT1080 cells relative to MCF7 cells: at least 10 fold
[4]
  half-life: 33.1 min
HT1080 tumors [5]
  increase in hemorrhagic necrosis: 3 fold
HT1080 tumors [3]; ICT2588 75 mg kg−1 single i.p. dose, p<0.01
  tumor growth delay: 4.4 days
HT1080 tumors [3]; all doses of ICT2588 used (37.5-75 mg kg−1 i.p.), data not shown
  loss in mouse bodyweight (maximum): ≤ 6%
MCF7
  cell entry / intracellular fluorescence following treatment: lack of observable intracellular fluorescence
